Laboratory results: ChEMBL document CHEMBL1772938, “Optimization of 3-(phenylthio)quinolinium compounds against opportunistic fungal pathogens” (Eur J Med Chem, 2011)
In brackets after ≈: the same amount, converted by molar mass.

Tests used:
Candida albicans [1] = assay: Antimicrobial activity against Candida albicans ATCC 90028 by CLSI method; format: functional
Method in brief: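 C. albicans inoculum was made to the 0.5 McFarland standard in Sabouraud dextrose broth or RPMI 1640. Samples came from DMSO stocks serially diluted in saline, in duplicate, starting at a final 20 μg/mL. Plates were read at OD 630 nm before and after incubation. IC50 came from the % growth versus concentration plot; MIC was the lowest concentration with no visible growth. Included: growth, solvent and blank controls, plus amphotericin B.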

Cryptococcus neoformans [2] = assay: Antimicrobial activity against Cryptococcus neoformans ATCC 90113 by CLSI method; format: functional
Method in brief: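 C. neoformans in Sabouraud dextrose broth, inoculum per the 0.5 McFarland standard. Saline serial dilutions of DMSO samples were tested in duplicate, with a final top concentration of 20 μg/mL. OD 630 nm was read before and after incubation. IC50 was derived from % growth versus concentration. MIC was judged visually as the lowest concentration with no detectable growth. Amphotericin B served as the drug control.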

Aspergillus fumigatus [3] = assay: Antimicrobial activity against Aspergillus fumigatus ATCC 90906 by CLSI method; format: functional
Method in brief: (§1)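 Modified CLSI broth microdilution. DMSO stocks were serially diluted in saline and run in duplicate. Inoculum was set by the 0.5 McFarland standard in YM broth for MIC, or in RPMI-1640 + 5% Alamar Blue for IC50. The top final concentration was 20 μg/mL. Fluorescence (544ex/590em) was read before and after incubation. IC50 was taken from % growth versus concentration; MIC was read visually as no blue-to-pink change.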

[4] = Selectivity index, ratio of TC50 for african green monkey Vero cells to IC50 for Cryptococcus neoformans ATCC 90113; format: toxicity, cell-based; conditions: read-out: Selectivity Index
Nakaseomyces glabratus [5] = assay: Antimicrobial activity against Candida glabrata ATCC 90030 by CLSI method; format: functional
Method in brief: (§2)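 Modified CLSI microdilution. DMSO samples were serially diluted in saline and tested in duplicate against inoculum adjusted by the 0.5 McFarland standard. The final test range started at 20 μg/mL. Plates were read before and after incubation. IC50 came from % growth versus concentration; MIC was the lowest concentration without visible growth. Growth, solvent, blank and amphotericin B controls were on each plate.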

Pichia kudriavzevii [6] = assay: Antimicrobial activity against Candida krusei ATCC 6258 by CLSI method; format: functional; method in brief: as §2
Nakaseomyces glabratus [7] = assay: Antimicrobial activity against Candida glabrata ATCC 90030 by alamar blue assay; format: functional, organism-based
[8] = Cytotoxicity against african green monkey Vero cells after 48 hrs by neutral red assay; format: cell-based; conditions: chlorocebus sabaeus, read-out: TC50
Method in brief: (§3)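 VERO kidney cells were seeded at 25,000 cells/well and incubated 24 h. Samples were added up to 10 μg/mL and incubated a further 48 h. Viable cells were counted by neutral red uptake. IC50 came from growth-inhibition dose curves. Doxorubicin was the positive control and DMSO the vehicle control.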

Candida albicans [9] = assay: Antimicrobial activity against Candida albicans ATCC 90028 by alamar blue assay; format: functional, organism-based
Aspergillus fumigatus [10] = assay: Antimicrobial activity against Aspergillus fumigatus ATCC 90906 by alamar blue assay; format: functional, organism-based; method in brief: as §1
Cryptococcus neoformans [11] = assay: Antimicrobial activity against Cryptococcus neoformans ATCC 90113 by alamar blue assay; format: functional, organism-based
Vero = assay: Cytotoxicity against african green monkey Vero cells at 10 ug/ml after 48 hrs by neutral red assay; format: cell-based; conditions: chlorocebus sabaeus; method in brief: as §3
Pichia kudriavzevii [12] = assay: Antimicrobial activity against Candida krusei ATCC 6258 by alamar blue assay; format: functional, organism-based

Row | MIC (Candida albicans [1]) | MIC (Cryptococcus neoformans [2]) | MIC (Aspergillus fumigatus [3]) | MIC (Nakaseomyces glabratus [5]) | MIC (Pichia kudriavzevii [6]) | SMILES | MFC (Candida albicans [1]) | MFC (Cryptococcus neoformans [2]) | MFC (Aspergillus fumigatus [3]) | selectivity ratio [4] | MFC (Nakaseomyces glabratus [5]) | MFC (Pichia kudriavzevii [6]) | IC50 (Nakaseomyces glabratus [7]) | CC50 at 48 h [8] | IC50 (Candida albicans [9]) | IC50 (Aspergillus fumigatus [10]) | IC50 (Cryptococcus neoformans [11]) | Activity (Vero) | IC50 (Pichia kudriavzevii [12])
1 | 10 µg/mL | 5 µg/mL | 1.3 µg/mL | – | – | [I-].c1ccc(CCCCC[n+]2cc(Sc3ccccc3)cc3ccccc32)cc1 | > 20 µg/mL | > 20 µg/mL | > 20 µg/mL | – | – | – | – | – | – | – | – | – | –
2 | 5 µg/mL | 1.3 µg/mL | 10 µg/mL | 20 µg/mL | 1.3 µg/mL | [I-].c1ccc(Sc2cc3ccccc3[n+](CCCCCC3CCCCC3)c2)cc1 | 10 µg/mL | 2.5 µg/mL | > 20 µg/mL | 9.2 | 20 µg/mL | 2.5 µg/mL | 15 µg/mL | 4.6 µg/mL | – | – | – | – | –
3 | > 20 µg/mL | 20 µg/mL | 20 µg/mL | – | – | Fc1ccccc1Sc1cc2ccccc2[n+](CCCCCc2ccccc2)c1.[I-] | > 20 µg/mL | > 20 µg/mL | > 20 µg/mL | – | – | – | – | – | > 20 µg/mL | 9 µg/mL | 9.5 µg/mL | Non-toxic | –
4 | > 20 µg/mL | > 20 µg/mL | > 20 µg/mL | – | – | COc1ccccc1Sc1cc2ccccc2[n+](CCCCCc2ccccc2)c1.[I-] | > 20 µg/mL | > 20 µg/mL | > 20 µg/mL | – | – | – | – | 4.3 µg/mL | > 20 µg/mL | 8 µg/mL | 15 µg/mL | – | –
5 | > 20 µg/mL | 20 µg/mL | 5 µg/mL | – | – | COc1cccc(Sc2cc3ccccc3[n+](CCCCCc3ccccc3)c2)c1.[I-] | > 20 µg/mL | > 20 µg/mL | > 20 µg/mL | – | – | – | – | > 10 µg/mL | > 20 µg/mL | 3.5 µg/mL | 10 µg/mL | – | –
6 | > 20 µg/mL | 20 µg/mL | 20 µg/mL | – | – | COc1ccc(Sc2cc3ccccc3[n+](CCCCCc3ccccc3)c2)cc1.[I-] | > 20 µg/mL | < 20 µg/mL | > 20 µg/mL | – | – | – | – | 10 µg/mL | > 20 µg/mL | 4.5 µg/mL | 15 µg/mL | – | –
7 | 20 µg/mL | 5 µg/mL | 2.5 µg/mL | – | – | Brc1ccccc1Sc1cc2ccccc2[n+](CCCCCc2ccccc2)c1.[I-] | > 20 µg/mL | 20 µg/mL | > 20 µg/mL | – | – | – | – | 10 µg/mL | 10 µg/mL | 1 µg/mL | 3 µg/mL | – | –
8 | 20 µg/mL | 5 µg/mL | 10 µg/mL | – | – | Brc1cccc(Sc2cc3ccccc3[n+](CCCCCc3ccccc3)c2)c1.[I-] | > 20 µg/mL | 10 µg/mL | > 20 µg/mL | – | – | – | – | > 10 µg/mL | 10 µg/mL | 2.5 µg/mL | 2 µg/mL | – | –
9 | 20 µg/mL | 5 µg/mL | > 20 µg/mL | – | – | FC(F)(F)c1ccc(Sc2cc3ccccc3[n+](CCCCCc3ccccc3)c2)cc1.[I-] | > 20 µg/mL | 10 µg/mL | > 20 µg/mL | – | – | – | – | 10 µg/mL | 11 µg/mL | 15 µg/mL | 2.7 µg/mL | – | –
10 | > 20 µg/mL | 2.5 µg/mL | > 20 µg/mL | – | – | Cc1cccc(Sc2cc3ccccc3[n+](CCCCCc3ccccc3)c2)c1.[I-] | > 20 µg/mL | 20 µg/mL | > 20 µg/mL | – | – | – | – | 8.8 µg/mL | > 20 µg/mL | 20 µg/mL | 1.4 µg/mL | – | –
11 | > 20 µg/mL | 2.5 µg/mL | > 20 µg/mL | – | – | Cc1ccc(Sc2cc3ccccc3[n+](CCCCCc3ccccc3)c2)cc1.[I-] | > 20 µg/mL | 5 µg/mL | > 20 µg/mL | – | – | – | – | 4.2 µg/mL | > 20 µg/mL | 16 µg/mL | 1.2 µg/mL | – | –
12 | 5 µg/mL | 0.6 µg/mL | 10 µg/mL | 20 µg/mL | 0.6 µg/mL | Fc1cccc(Sc2cc3ccccc3[n+](CCCCCC3CCCCC3)c2)c1.[I-] | 10 µg/mL | 2.5 µg/mL | 20 µg/mL | 13 | 20 µg/mL | 1.3 µg/mL | 12 µg/mL | 6.6 µg/mL | 2.7 µg/mL | 5.3 µg/mL | 0.5 µg/mL | – | 0.3 µg/mL
13 | 5 µg/mL | 0.6 µg/mL | 10 µg/mL | 20 µg/mL | 1.3 µg/mL | COc1cccc(Sc2cc3ccccc3[n+](CCCCCC3CCCCC3)c2)c1.[I-] | 10 µg/mL | 2.5 µg/mL | 20 µg/mL | 11 | > 20 µg/mL | 1.3 µg/mL | 16 µg/mL | 4.5 µg/mL | 2.7 µg/mL | 5.5 µg/mL | 0.4 µg/mL | – | 0.6 µg/mL
14 | 2.5 µg/mL | 0.6 µg/mL | 2.5 µg/mL | 5 µg/mL | 0.6 µg/mL | Brc1ccccc1Sc1cc2ccccc2[n+](CCCCCC2CCCCC2)c1.[I-] | 2.5 µg/mL | 1.3 µg/mL | 20 µg/mL | 32 | 10 µg/mL | 1.3 µg/mL | 3.2 µg/mL | 9.7 µg/mL | 1.4 µg/mL | 2 µg/mL | 0.3 µg/mL | – | 0.3 µg/mL
15 | 5 µg/mL | 0.6 µg/mL | 10 µg/mL | 20 µg/mL | 1.3 µg/mL | Cc1ccccc1Sc1cc2ccccc2[n+](CCCCCC2CCCCC2)c1.[I-] | 10 µg/mL | 1.3 µg/mL | > 20 µg/mL | 13 | 20 µg/mL | 1.3 µg/mL | 13 µg/mL | 4 µg/mL | 1.7 µg/mL | 4.8 µg/mL | 0.3 µg/mL | – | 0.6 µg/mL
16 | 2.5 µg/mL | 0.3 µg/mL | 5 µg/mL | 10 µg/mL | 0.6 µg/mL | Cc1cccc(Sc2cc3ccccc3[n+](CCCCCC3CCCCC3)c2)c1.[I-] | 5 µg/mL | 0.4 µg/mL | 5 µg/mL | 19 | 10 µg/mL | 1.3 µg/mL | 5.5 µg/mL | 3.7 µg/mL | 1.4 µg/mL | 3.5 µg/mL | 0.2 µg/mL | – | 0.4 µg/mL
17 | 2.5 µg/mL | 0.3 µg/mL | 5 µg/mL | 10 µg/mL | 0.6 µg/mL | Cc1ccc(Sc2cc3ccccc3[n+](CCCCCC3CCCCC3)c2)cc1.[I-] | 5 µg/mL | 1.3 µg/mL | 5 µg/mL | 14 | 10 µg/mL | 1.3 µg/mL | 5.5 µg/mL | 2.8 µg/mL | 1.3 µg/mL | 2.7 µg/mL | 0.2 µg/mL | – | 0.5 µg/mL
18 | 10 µg/mL | 1.3 µg/mL | 19 µg/mL | 20 µg/mL | 2.5 µg/mL | N#Cc1ccccc1Sc1cc2ccccc2[n+](CCCCCC2CCCCC2)c1.[I-] | 10 µg/mL | 10 µg/mL | 20 µg/mL | 9.1 | 20 µg/mL | 5 µg/mL | 12 µg/mL | 10 µg/mL | 3.3 µg/mL | 5 µg/mL | 1.1 µg/mL | – | 0.7 µg/mL
19 | 10 µg/mL | 1.3 µg/mL | 10 µg/mL | 20 µg/mL | 10 µg/mL | Oc1ccccc1Sc1cc2ccccc2[n+](CCCCCC2CCCCC2)c1.[I-] | 20 µg/mL | 1.3 µg/mL | > 20 µg/mL | 9.3 | > 20 µg/mL | 10 µg/mL | 12 µg/mL | 9.3 µg/mL | 4.7 µg/mL | 3.9 µg/mL | 1 µg/mL | – | 4.4 µg/mL
20 | 1.3 µg/mL (≈ 1.41 µM) | 1.3 µg/mL (≈ 1.41 µM) | 1.3 µg/mL (≈ 1.41 µM) | 1.3 µg/mL (≈ 1.41 µM) | 2.5 µg/mL (≈ 2.71 µM) | C[C@@H]1[C@H](O)[C@@H](C)/C=C/C=C/C=C/C=C/C=C/C=C/C=C/[C@H](O[C@@H]2O[C@H](C)[C@@H](O)[C@H](N)[C@@H]2O)C[C@@H]2O[C@](O)(C[C@@H](O)C[C@@H](O)[C@H](O)CC[C@@H](O)C[C@@H](O)CC(=O)O[C@H]1C)C[C@H](O)[C@H]2C(=O)O [AMPHOTERICIN B] | 1.3 µg/mL (≈ 1.41 µM) | 5 µg/mL (≈ 5.41 µM) | 5 µg/mL (≈ 5.41 µM) | 14 | 2.5 µg/mL (≈ 2.71 µM) | 2.5 µg/mL (≈ 2.71 µM) | 0.6 µg/mL (≈ 0.649 µM) | 6.5 µg/mL (≈ 7.03 µM) | – | – | – | – | 0.9 µg/mL (≈ 0.974 µM)
